The source made the active and inactive calls. No cut-off for these calls is given here. Where a SMILES comes first, the peptide text is derived from it.
Legend:
[1] = target: Gastrin-releasing peptide receptor (Homo sapiens) (UniProt P30550); assay: Agonist activity at GRPR (unknown origin); assay type: functional
Summary of the method: (§1)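 PRESTO-Tango β-arrestin2 recruitment; HTLA cells (HEK-T stably expressing β-arrestin2-TEV and tTA-dependent luciferase) transfected by calcium phosphate with receptor-Tango construct, replated next day at 20,000 cells/well; compounds in HBSS/20 mM HEPES/0.3% BSA pH 7.4, 18–24 h; Bright-Glo luminescence after 15 min RT, read as RLU; ≥2-fold over basal scored active.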

[2] = target: 5-hydroxytryptamine receptor 1A (Homo sapiens) (UniProt P08908); assay: Agonist activity at HTR1A receptor (unknown origin); assay type: functional; summary of the method: as §1
Sequence of 5-hydroxytryptamine receptor 1A (Homo sapiens) (P08908 whole entry): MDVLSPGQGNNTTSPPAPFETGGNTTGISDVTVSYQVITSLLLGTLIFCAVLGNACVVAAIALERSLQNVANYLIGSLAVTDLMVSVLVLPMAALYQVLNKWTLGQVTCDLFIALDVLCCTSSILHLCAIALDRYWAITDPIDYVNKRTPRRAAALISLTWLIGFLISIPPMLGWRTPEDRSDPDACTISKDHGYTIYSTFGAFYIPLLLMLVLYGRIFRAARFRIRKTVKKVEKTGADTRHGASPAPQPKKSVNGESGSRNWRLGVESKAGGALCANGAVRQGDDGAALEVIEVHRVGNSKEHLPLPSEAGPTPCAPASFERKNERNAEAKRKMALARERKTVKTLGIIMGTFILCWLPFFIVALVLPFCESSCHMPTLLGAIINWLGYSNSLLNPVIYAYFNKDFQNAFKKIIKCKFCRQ

[3] = target: 5-hydroxytryptamine receptor 2A (Homo sapiens) (UniProt P28223); assay: Agonist activity at HTR2 receptor (unknown origin); assay type: functional; summary of the method: as §1
Sequence of 5-hydroxytryptamine receptor 2A (Homo sapiens) (P28223 whole entry): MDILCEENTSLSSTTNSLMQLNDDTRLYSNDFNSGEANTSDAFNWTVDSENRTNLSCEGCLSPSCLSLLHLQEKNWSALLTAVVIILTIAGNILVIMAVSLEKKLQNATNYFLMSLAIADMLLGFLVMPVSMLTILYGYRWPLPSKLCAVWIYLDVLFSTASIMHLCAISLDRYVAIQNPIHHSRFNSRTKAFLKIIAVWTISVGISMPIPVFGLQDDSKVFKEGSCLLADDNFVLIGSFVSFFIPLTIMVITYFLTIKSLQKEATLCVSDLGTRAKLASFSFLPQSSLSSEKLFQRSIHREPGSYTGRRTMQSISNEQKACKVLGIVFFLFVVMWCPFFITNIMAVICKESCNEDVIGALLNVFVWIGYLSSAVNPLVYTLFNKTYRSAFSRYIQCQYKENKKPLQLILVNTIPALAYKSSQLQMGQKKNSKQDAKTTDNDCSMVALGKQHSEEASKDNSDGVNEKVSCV

[4] = target: T1, Mas-related G-protein coupled receptor member X2 (Homo sapiens, UniProt Q96LB1); assay: Agonist activity at N-terminal Flag-tagged human MRGPRX2 receptor expressed in tetracycline-induced FLP-IN/T-REX 293 cells assessed as increase in intracellular calcium release by FLIPR assay; assay type: functional, cell-based
T1 sequence (Q96LB1 whole entry): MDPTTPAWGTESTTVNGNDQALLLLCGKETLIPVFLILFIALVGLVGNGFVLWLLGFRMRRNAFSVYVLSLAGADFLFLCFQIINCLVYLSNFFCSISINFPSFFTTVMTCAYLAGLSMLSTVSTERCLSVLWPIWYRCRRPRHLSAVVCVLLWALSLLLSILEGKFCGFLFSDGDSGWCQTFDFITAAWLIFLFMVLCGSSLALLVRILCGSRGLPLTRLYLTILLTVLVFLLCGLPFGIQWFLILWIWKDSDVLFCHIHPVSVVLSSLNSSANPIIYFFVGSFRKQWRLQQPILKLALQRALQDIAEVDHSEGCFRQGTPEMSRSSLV

[5] = target: Type-1 angiotensin II receptor (Homo sapiens) (UniProt P30556); assay: Agonist activity at AGTR1 receptor (unknown origin); assay type: functional; summary of the method: as §1
Sequence of Type-1 angiotensin II receptor (Homo sapiens) (P30556 whole entry): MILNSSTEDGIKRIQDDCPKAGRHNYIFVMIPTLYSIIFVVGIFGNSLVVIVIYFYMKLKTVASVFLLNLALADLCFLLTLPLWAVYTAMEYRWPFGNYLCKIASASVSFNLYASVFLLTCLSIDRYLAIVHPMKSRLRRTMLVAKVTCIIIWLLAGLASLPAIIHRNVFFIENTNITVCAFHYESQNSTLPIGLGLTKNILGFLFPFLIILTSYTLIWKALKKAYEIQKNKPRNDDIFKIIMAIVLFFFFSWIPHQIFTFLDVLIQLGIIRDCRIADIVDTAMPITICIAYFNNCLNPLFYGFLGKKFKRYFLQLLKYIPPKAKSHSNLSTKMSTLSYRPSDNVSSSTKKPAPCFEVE

[6] = target: Beta-3 adrenergic receptor (Homo sapiens) (UniProt P13945); assay: Agonist activity at ADRB3 receptor (unknown origin); assay type: functional; summary of the method: as §1
Sequence of Beta-3 adrenergic receptor (Homo sapiens) (P13945 whole entry, looked up): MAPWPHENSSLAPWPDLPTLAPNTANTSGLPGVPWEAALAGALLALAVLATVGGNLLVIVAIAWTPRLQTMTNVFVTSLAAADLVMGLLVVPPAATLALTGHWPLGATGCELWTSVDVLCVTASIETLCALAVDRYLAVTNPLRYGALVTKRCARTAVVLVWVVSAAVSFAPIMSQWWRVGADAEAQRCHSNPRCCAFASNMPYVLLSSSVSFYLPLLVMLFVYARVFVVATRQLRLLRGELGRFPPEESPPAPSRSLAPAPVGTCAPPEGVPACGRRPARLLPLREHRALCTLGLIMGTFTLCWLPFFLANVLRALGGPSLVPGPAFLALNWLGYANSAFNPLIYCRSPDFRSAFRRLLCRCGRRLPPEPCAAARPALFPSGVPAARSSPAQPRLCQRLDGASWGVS

[7] = target: Lutropin-choriogonadotropic hormone receptor (Homo sapiens) (UniProt P22888); assay: Agonist activity at LHCGR (unknown origin); assay type: functional; summary of the method: as §1
[8] = target: Alpha-1A adrenergic receptor (Homo sapiens) (UniProt P35348); assay: Agonist activity at ADRA1A receptor (unknown origin); assay type: functional; summary of the method: as §1
[9] = target: Alpha-2C adrenergic receptor (Homo sapiens) (UniProt P18825); assay: Agonist activity at ADRA2C receptor (unknown origin); summary of the method: as §1
[10] = target: Beta-1 adrenergic receptor (Homo sapiens) (UniProt P08588); assay: Agonist activity at ADRB1 receptor (unknown origin); assay type: functional; summary of the method: as §1
Sequence of Beta-1 adrenergic receptor (Homo sapiens) (P08588 whole entry, looked up): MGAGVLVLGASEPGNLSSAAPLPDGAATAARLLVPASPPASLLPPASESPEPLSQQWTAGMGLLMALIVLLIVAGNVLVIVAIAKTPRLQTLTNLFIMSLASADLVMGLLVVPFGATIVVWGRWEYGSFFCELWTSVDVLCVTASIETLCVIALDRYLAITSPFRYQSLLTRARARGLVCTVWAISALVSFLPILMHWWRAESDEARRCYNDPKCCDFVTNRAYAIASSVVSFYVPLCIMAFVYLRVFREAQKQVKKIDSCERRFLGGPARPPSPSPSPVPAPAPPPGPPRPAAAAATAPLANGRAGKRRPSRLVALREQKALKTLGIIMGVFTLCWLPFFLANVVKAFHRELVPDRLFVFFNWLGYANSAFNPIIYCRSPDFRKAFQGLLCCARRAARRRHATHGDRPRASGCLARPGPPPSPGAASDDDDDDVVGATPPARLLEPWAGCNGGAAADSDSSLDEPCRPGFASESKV

[11] = target: Glucagon-like peptide 1 receptor (Homo sapiens) (UniProt P43220); assay: Agonist activity at GLP1R (unknown origin); assay type: functional; summary of the method: as §1
[12] = target: Glucose-dependent insulinotropic receptor (Homo sapiens) (UniProt Q8TDV5); assay: Agonist activity at GPR119 receptor (unknown origin); assay type: functional; summary of the method: as §1
Sequence of Glucose-dependent insulinotropic receptor (Homo sapiens) (Q8TDV5 whole entry): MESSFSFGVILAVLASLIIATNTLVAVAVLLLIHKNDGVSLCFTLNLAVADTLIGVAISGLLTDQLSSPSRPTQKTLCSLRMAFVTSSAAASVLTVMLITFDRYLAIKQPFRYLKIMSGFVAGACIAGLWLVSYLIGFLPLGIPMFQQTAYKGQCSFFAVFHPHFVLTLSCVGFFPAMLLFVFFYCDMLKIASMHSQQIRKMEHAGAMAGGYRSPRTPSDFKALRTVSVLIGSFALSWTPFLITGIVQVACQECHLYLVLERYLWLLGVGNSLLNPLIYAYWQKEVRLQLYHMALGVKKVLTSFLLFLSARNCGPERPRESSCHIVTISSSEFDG

[13] = target: Melanin-concentrating hormone receptor 2 (Homo sapiens) (UniProt Q969V1); assay: Agonist activity at MCHR2 receptor (unknown orgini); assay type: functional; summary of the method: as §1
[14] = target: Pituitary adenylate cyclase-activating polypeptide type I receptor (Homo sapiens) (UniProt P41586); assay: Agonist activity at ADCYAP1 receptor (unknown origin); summary of the method: as §1
[15] = target: G-protein coupled receptor 15 (Homo sapiens) (UniProt P49685); assay: Agonist activity at GPR15 receptor (unknown origin); assay type: functional; summary of the method: as §1
Sequence of G-protein coupled receptor 15 (Homo sapiens) (P49685 whole entry): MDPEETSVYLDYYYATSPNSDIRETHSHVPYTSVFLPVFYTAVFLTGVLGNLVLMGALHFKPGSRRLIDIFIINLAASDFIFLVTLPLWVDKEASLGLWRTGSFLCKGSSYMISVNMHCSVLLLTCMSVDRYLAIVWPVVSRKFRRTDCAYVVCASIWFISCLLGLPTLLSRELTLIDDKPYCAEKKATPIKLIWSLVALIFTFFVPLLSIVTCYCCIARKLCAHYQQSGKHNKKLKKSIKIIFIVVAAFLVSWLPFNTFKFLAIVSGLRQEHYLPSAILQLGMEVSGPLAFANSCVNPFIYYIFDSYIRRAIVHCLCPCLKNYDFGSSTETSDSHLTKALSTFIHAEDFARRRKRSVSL

[16] = target: D(4) dopamine receptor (Homo sapiens) (UniProt P21917); assay: Agonist activity at DRD4 receptor (unknown origin); assay type: functional; summary of the method: as §1
[17] = target: Prosaposin receptor GPR37 (Homo sapiens) (UniProt O15354); assay: Agonist activity at GPR37 receptor (unknown origin); assay type: functional; summary of the method: as §1
[18] = target: Alpha-1D adrenergic receptor (Homo sapiens) (UniProt P25100); assay: Agonist activity at ADRA1D receptor (unknown origin); assay type: functional; summary of the method: as §1
Sequence of Alpha-1D adrenergic receptor (Homo sapiens) (P25100 whole entry): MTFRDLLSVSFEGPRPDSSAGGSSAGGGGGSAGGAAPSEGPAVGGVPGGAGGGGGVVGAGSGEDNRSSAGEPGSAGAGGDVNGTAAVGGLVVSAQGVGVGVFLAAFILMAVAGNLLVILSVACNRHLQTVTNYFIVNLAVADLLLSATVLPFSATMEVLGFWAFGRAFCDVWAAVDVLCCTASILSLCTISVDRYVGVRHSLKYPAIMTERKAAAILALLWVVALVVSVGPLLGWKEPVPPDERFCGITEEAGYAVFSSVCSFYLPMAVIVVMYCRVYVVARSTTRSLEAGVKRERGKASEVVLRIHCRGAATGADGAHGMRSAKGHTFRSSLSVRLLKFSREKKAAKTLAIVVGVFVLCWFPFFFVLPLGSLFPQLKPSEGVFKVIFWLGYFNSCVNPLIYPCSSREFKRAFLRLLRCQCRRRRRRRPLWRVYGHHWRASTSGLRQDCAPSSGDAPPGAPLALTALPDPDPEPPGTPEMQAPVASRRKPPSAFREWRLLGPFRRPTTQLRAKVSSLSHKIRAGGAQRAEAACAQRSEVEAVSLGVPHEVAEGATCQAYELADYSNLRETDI

[19] = target: T2, Mas-related G-protein coupled receptor member X2 (Homo sapiens) (UniProt Q96LB1); assay: Agonist activity at MRGPRX2 receptor in human LAD2 cells assessed as increase in degranulation incubated for 30 mins by beta-hexosaminidase assay; assay type: functional, cell-based; conditions: filed as agonist
T2 sequence (whole entry): T1 sequence (Q96LB1 whole entry)
Summary of the method: (§2)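 β-Hexosaminidase release: LAD2 cells in fresh medium 18 h, washed in Tyrode's buffer pH 7.4, 10,000 cells/well; drug (single concentration or 8-point curve) added in triplicate, 30 min 37°C; supernatant and Triton X-100 lysate each reacted with NAG in citrate pH 4.5 for 90 min 37°C, stopped with carbonate pH 10, A405; % release = released/total ×100, minus vehicle.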

[20] = target: Muscarinic acetylcholine receptor M2 (Homo sapiens) (UniProt P08172); assay: Agonist activity at CHRM2 receptor (unknown origin); assay type: functional; summary of the method: as §1
Sequence of Muscarinic acetylcholine receptor M2 (Homo sapiens) (P08172 whole entry): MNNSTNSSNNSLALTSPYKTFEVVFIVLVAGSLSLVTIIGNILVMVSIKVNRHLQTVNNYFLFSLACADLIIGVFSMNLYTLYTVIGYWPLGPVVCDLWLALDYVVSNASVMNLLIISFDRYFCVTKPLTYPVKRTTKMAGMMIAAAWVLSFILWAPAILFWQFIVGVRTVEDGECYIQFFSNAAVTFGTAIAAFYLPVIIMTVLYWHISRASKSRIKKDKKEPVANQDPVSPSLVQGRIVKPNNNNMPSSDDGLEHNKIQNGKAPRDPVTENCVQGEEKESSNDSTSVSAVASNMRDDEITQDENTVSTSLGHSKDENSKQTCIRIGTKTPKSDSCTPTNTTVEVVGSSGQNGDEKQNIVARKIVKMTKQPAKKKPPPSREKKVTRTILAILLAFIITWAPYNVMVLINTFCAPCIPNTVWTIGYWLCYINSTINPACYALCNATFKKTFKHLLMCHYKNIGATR

[21] = target: Cannabinoid receptor 2 (Homo sapiens) (UniProt P34972); assay: Agonist activity at CNR2 receptor (unknown origin); assay type: functional; summary of the method: as §1
[22] = target: Proteinase-activated receptor 2 (Homo sapiens) (UniProt P55085); assay: Agonist activity at F2R-L1 receptor (unknown origin); summary of the method: as §1
[23] = target: Alpha-1B adrenergic receptor (Homo sapiens) (UniProt P35368); assay: Agonist activity at ADRA1B receptor (unknown origin); assay type: functional; summary of the method: as §1
Sequence of Alpha-1B adrenergic receptor (Homo sapiens) (P35368 whole entry): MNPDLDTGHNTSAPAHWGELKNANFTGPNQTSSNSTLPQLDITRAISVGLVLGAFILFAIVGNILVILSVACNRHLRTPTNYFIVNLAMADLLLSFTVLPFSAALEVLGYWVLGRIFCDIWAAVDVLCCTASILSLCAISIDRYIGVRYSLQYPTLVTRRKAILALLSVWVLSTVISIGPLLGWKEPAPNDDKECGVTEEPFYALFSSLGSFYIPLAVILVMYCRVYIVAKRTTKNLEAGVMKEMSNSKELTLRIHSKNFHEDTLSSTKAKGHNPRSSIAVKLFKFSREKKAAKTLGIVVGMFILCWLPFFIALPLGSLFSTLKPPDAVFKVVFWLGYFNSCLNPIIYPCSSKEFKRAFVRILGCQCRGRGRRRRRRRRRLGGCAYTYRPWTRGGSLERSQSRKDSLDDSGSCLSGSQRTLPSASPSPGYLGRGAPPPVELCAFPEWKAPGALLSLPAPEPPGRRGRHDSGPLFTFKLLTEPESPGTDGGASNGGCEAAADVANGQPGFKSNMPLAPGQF

[24] = target: T1, Mas-related G-protein coupled receptor member X2; assay: Agonist activity at MRGPRX2 (unknown origin) expressed in HTLA cells assessed as induction of beta-arrestin 2 recruitment incubated for 18 to 24 hrs by PRESTO-Tango assay; assay type: functional, cell-based
Flp-In-T-REx-293 = assay: Agonist activity at rodent MRGPRB2 receptor expressed in tetracycline-induced FLP-IN/T-REX 293 cells assessed as increase in intracellular calcium release at 0.003 to 100000 nM by FLIPR assay; assay type: cell-based; conditions: Rodentia, filed as agonist, dose 0.003-100000 nM
HTLA [25] = assay: Agonist activity at […] expressed in HTLA cells assessed as induction of beta-arrestin 2 recruitment incubated for 18 to 24 hrs by PRESTO-Tango assay; assay type: cell-based; conditions: Rodentia, filed as agonist, time 18-24 hrs
Summary of the method: (§3)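 β-arrestin2 recruitment by PRESTO-Tango: HTLA cells transiently transfected (calcium phosphate) with codon-optimized MRGPRX2-Tango (WT or point mutant) or MRGPRB2-Tango, plated next day 20,000 cells/well on poly-L-lysine; drug in HBSS/20 mM HEPES/0.3% BSA pH 7.4 for 18–24 h; Bright-Glo luminescence (RLU); curves n=3 in triplicate, mutants n=4 in triplicate.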

[26] = target: T2, Mas-related G-protein coupled receptor member X2 (Homo sapiens); assay: Agonist activity at MRGPRX2 receptor in human LAD2 cells assessed as increase in degranulation incubated for 30 mins in presence of naloxone by beta-hexosaminidase assay; assay type: functional, cell-based; summary of the method: as §2
[27] = target: T2, Mas-related G-protein coupled receptor member X2 (Homo sapiens); assay: Agonist activity at MRGPRX2 receptor in human LAD2 cells transfected with MRGPRX2 siRNA assessed as increase in degranulation incubated for 30 mins by beta-hexosaminidase assay; assay type: functional, cell-based
Summary of the method: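 LAD2 cells (1.2 million/well) transfected with 25 nM MRGPRX2 siRNA pool or non-targeting pool, 72 h; 200,000 cells taken for β-hexosaminidase assay with EC80 concentration of agonist, 30 min 37°C; knockdown checked by qRT-PCR on 1 million cells; fold change % degranulation versus DMSO; two-way ANOVA with Sidak test.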

[28] = target: T2, Mas-related G-protein coupled receptor member X2 (Homo sapiens); assay: Agonist activity at MRGPRX2 receptor in human LAD2 cells assessed as increase in intracellular calcium release by FLIPR assay; assay type: functional, cell-based; conditions: filed as agonist
Summary of the method: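 LAD2 human mast cells seeded 50,000/well in Tyrode's buffer with calcium dye, 1 h before drug; 10 s baseline, drug added, fluorescence followed 120 s; expressed as fold calcium release over baseline; n=3 in triplicate.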

HTLA [29] = assay: Agonist activity at MRGPRX2 D184E mutant (unknown origin) expressed in HTLA cells assessed as induction of beta-arrestin 2 recruitment incubated for 18 to 24 hrs by PRESTO-Tango assay; assay type: cell-based; conditions: Homo sapiens, time 18-24 hrs; summary of the method: as §3
HTLA [30] = assay: Agonist activity at MRGPRX2 E164D mutant (unknown origin) expressed in HTLA cells assessed as induction of beta-arrestin 2 recruitment incubated for 18 to 24 hrs by PRESTO-Tango assay; assay type: cell-based; conditions: Homo sapiens, filed as agonist, time 18-24 hrs; summary of the method: as §3
[31] = target: T2, Mas-related G-protein coupled receptor member X2 (Homo sapiens); assay: Agonist activity at MRGPRX2 (unknown origin) expressed in HTLA cells assessed as induction of beta-arrestin 2 recruitment <100 uM incubated for 18 to 24 hrs by PRESTO-Tango assay; assay type: functional, cell-based; conditions: filed as agonist, time 18-24 hrs; summary of the method: as §3
[32] = target: T2, Mas-related G-protein coupled receptor member X2 (Homo sapiens); assay: Agonist activity at N-terminal Flag-tagged human MRGPRX2 receptor expressed in tetracycline-induced FLP-IN/T-REX 293 cells assessed as increase in intracellular calcium release <100 uM by FLIPR assay; assay type: functional, cell-based; conditions: filed as agonist
Summary of the method: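 FLIPR calcium: FLP-IN/T-REX HEK-293-T stable line with N-terminal FLAG codon-optimized receptor, induced 24 h with 1 μg/mL tetracycline in 1% dialyzed FBS (uninduced cells as control); FLIPR calcium dye plus 2.5 mM probenecid 1 h 37°C; 10 s baseline, then drug in HBSS/20 mM HEPES/probenecid pH 7.4, 16-point curve 10 μM to 0.003 nM; fluorescence 120 s; fold over basal, n=3 triplicate.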

Sequence of Gastrin-releasing peptide receptor (Homo sapiens) (P30550 whole entry, looked up): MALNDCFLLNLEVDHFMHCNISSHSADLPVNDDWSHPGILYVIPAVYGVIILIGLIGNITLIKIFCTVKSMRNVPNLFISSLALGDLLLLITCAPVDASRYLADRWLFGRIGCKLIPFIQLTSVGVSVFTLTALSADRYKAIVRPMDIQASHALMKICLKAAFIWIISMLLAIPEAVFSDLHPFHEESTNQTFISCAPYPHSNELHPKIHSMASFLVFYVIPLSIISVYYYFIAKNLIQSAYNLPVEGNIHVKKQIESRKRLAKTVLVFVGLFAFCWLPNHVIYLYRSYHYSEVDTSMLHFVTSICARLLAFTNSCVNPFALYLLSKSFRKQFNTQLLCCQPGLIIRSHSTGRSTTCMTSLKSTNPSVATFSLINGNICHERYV

Row | Structure (SMILES) | Activity [1] | Activity [2] | Activity [3] | EC50 ([4]; read-out: EC50) [nM] | Activity [5] | Activity [6] | Activity [7] | Activity [8] | Activity [9] | Activity [10] | Activity [11] | Activity [12] | Activity [13] | Activity [14] | Activity [15] | Activity [16] | Activity [17] | Activity [18] | Activity [19] | EC50 ([24]; read-out: EC50) [nM] | also measured
1 | CN(C)[C@@H]1CCN(c2cc(-c3ccccc3)nc3ccnn23)C1 [(R)-ZINC-3573] | inactive | inactive | inactive | 1000 | inactive | inactive | inactive | inactive | inactive | inactive | inactive | inactive | inactive | inactive | inactive | inactive | inactive | inactive | Active | 740 | Activity [20]: inactive; Activity [21]: inactive; Activity [22]: inactive; Activity [23]: inactive
2 | C[C@@H](O)[C@@H]1NC(=O)[C@H](CCCCN)NC(=O)[C@H](Cc2c[nH]c3ccccc23)NC(=O)[C@H](Cc2ccccc2)NC(=O)[C@H](Cc2ccccc2)NC(=O)[C@H](CC(N)=O)NC(=O)[C@H](CCCCN)NC(=O)[C@@H](NC(=O)[C@@H]2CCCN2)CSSC[C@@H](C(=O)N[C@@H](CCCCN)C(=O)O)NC(=O)[C@H](CO)NC(=O)[C@H](CO)NC(=O)[C@H](Cc2ccccc2)NC1=O (HELM PEPTIDE1{P.C.K.N.F.F.W.K.T.F.S.S.C.K}$PEPTIDE1,PEPTIDE1,2:R3-13:R3$$$V2.0) | – | – | – | – | – | – | – | – | – | – | – | – | – | – | – | – | – | – | – | – | EC50 ([4]; read-out: pEC50 (converted)): 417 nM; Activity (Flp-In-T-REx-293): Active; Activity (HTLA [25]): Active; EC50 ([24]; read-out: pEC50 (converted)): 145 nM
3 | CN1CC[C@]23c4c5ccc(O)c4O[C@H]2[C@@H](O)C=C[C@H]3[C@H]1C5 [MORPHINE] | – | – | – | 7000 | – | – | – | – | – | – | – | – | – | – | – | – | – | – | Active | 6400 | Activity [26]: inactive; Activity [27]: inactive; Activity [28]: Active; Activity (HTLA [29]): inactive; EC50 ([24]; read-out: pEC50 (converted)): 6170 nM; Activity (HTLA [30]): Active
4 | CN(C)[C@H]1CCN(c2cc(-c3ccccc3)nc3ccnn23)C1 [(S)-ZINC-3573] | inactive | inactive | inactive | – | inactive | inactive | inactive | inactive | inactive | inactive | inactive | inactive | inactive | inactive | inactive | inactive | inactive | inactive | – | > 100000 | Activity [31]: Active; Activity [20]: inactive; Activity [21]: inactive; Activity [22]: inactive; Activity [23]: inactive; Activity [32]: Active

Source: ChEMBL document CHEMBL5661985, “In silico design of novel probes for the atypical opioid receptor MRGPRX2” (Nat Chem Biol, 2017)
